{"source": "paper PMC7345411", "about": "(ACS Omega, 2020)", "key": {"[1]": {"experiment": "Solubility in water by UV-visible spectrophotometry", "format": "physicochemical"}, "HeLa": {"test_system": "HeLa", "experiment": "MTT cell proliferation inhibition assay", "format": "cell-based", "conditions": "Homo sapiens, 72 h"}, "Acute toxicity study": {"experiment": "Acute toxicity study", "format": "in vivo", "conditions": "for Nd (number of dead animals) / R (%) = Nd/Ni: Ni 10; for LD50: in vivo, acute toxicity"}, "JEG3": {"test_system": "JEG3", "experiment": "MTT cell proliferation inhibition assay", "format": "cell-based", "conditions": "Homo sapiens, JEG-3, 72 h"}, "[2]": {"experiment": "Pharmacokinetics after oral administration in rats", "format": "in vivo, Sprague-Dawley rats", "conditions": "0.06 mmol/kg"}, "HCT116 tumor": {"test_system": "HCT116 tumor", "experiment": "HCT116 xenograft tumor model in BALB/c nude mice", "format": "in vivo", "conditions": "dose 0.036 mmol/kg/d, daily injection for 21 days", "method_in_brief": "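Nude mice given 5 × 10^5 viable HCT116 cells subcutaneously in the right flank. Daily injections into the left hypogastrium for 21 days. Test compound at 0.006, 0.012 or 0.018 mmol/kg/d. Comparators: 5-FU 0.036 mmol/kg/d and an uncrystallised 3:1 mix (5-FU 0.036 + NCM 0.012 mmol/kg/d), plus blank control. Mice euthanised; tumours weighed and examined by H&E (×100). TGI = (mean control weight − mean treated weight)/mean control weight.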"}, "Hep G2": {"test_system": "Hep G2", "experiment": "MTT cell proliferation inhibition assay", "format": "cell-based", "conditions": "Homo sapiens, HepG2, 72 h"}, "SMMC7721": {"test_system": "SMMC7721", "experiment": "MTT cell proliferation inhibition assay", "format": "cell-based", "conditions": "Homo sapiens, SMMC-7721, 72 h"}, "HCT116": {"test_system": "HCT116", "experiment": "MTT cell proliferation inhibition assay", "format": "cell-based", "conditions": "Homo sapiens, HCT-116, 72 h"}, "[3]": {"conditions": "dose 122.2/0.86 (mg/kg)/(mmol/kg)"}, "[4]": {"conditions": "dose 133.4/1.03 (mg/kg)/(mmol/kg)"}, "[5]": {"conditions": "dose 158.5/1.22 (mg/kg)/(mmol/kg)"}, "[6]": {"conditions": "Sprague-Dawley, rat, plasma, po"}}, "note": "Values joined by “and” are separate entries in the source; they are usually repeats but may differ in a detail not shown here. Equal entries are not always repeated.", "data": [{"smiles": "O=c1[nH]cc(F)c(=O)[nH]1", "note": "[5-FU, 5-Fluorouracil]", "values": [{"measurement": "solubility at 24 h", "setting": "[1]", "value": "10500 µg/mL and 80000 µM"}, {"measurement": "IC50", "setting": "HeLa", "value": 7.96, "unit": "µM"}, {"measurement": "probit (P + 5)", "setting": "Acute toxicity study; [3]", "value": 3.720}, {"measurement": "Nd (number of dead animals)", "setting": "Acute toxicity study; [3]", "value": 1}, {"measurement": "R (%) = Nd/Ni", "setting": "Acute toxicity study; [3]", "value": 10, "unit": "%"}, {"measurement": "probit (P + 5)", "setting": "Acute toxicity study; [4]", "value": 5.520}, {"measurement": "Nd (number of dead animals)", "setting": "Acute toxicity study; [4]", "value": 7}, {"measurement": "R (%) = Nd/Ni", "setting": "Acute toxicity study; [4]", "value": 70, "unit": "%"}, {"measurement": "probit (P + 5)", "setting": "Acute toxicity study; [5]", "value": 6.28}, {"measurement": "Nd (number of dead animals)", "setting": "Acute toxicity study; [5]", "value": 9}, {"measurement": "R (%) = Nd/Ni", "setting": "Acute toxicity study; [5]", "value": 90, "unit": "%"}, {"measurement": "LD50", "setting": "Acute toxicity study; LD50 95% confidence interval", "value": "380 to 2630", "unit": "µmol/kg"}, {"measurement": "LD50", "setting": "Acute toxicity study; LD50 (median lethal dose)", "value": 1000, "unit": "µmol/kg"}, {"measurement": "IC50", "setting": "JEG3", "value": 2180, "unit": "nM"}, {"measurement": "AUC(0-inf)", "setting": "[2]; [6]", "value": "5.07 ± 0.104", "unit": "µM·h"}, {"measurement": "AUC(0-t)", "setting": "[2]; [6]", "value": "4.93 ± 0.076", "unit": "µM·h"}, {"measurement": "CL/F", "setting": "[2]; [6]", "value": 197, "unit": "mL/min/kg"}, {"measurement": "Cmax", "setting": "[2]; [6]", "value": "7.99 ± 0.375", "unit": "µM"}, {"measurement": "Tmax", "setting": "[2]; [6]", "value": 20, "unit": "min"}, {"measurement": "half-life", "setting": "[2]; [6]", "value": "18.1 ± 3.72", "unit": "min"}, {"measurement": "V1/F", "setting": "[2]; oral, SD rats, n = 8", "value": "2.783 ± 0.915", "unit": "L/kg"}, {"measurement": "t1/2α", "setting": "[2]; oral, SD rats, n = 8", "value": "3.84 ± 0.78", "unit": "min"}, {"measurement": "TGI (tumor growth inhibition)", "setting": "HCT116 tumor", "value": 21.8, "unit": "%"}, {"measurement": "W̅ average tumor growth weight", "setting": "HCT116 tumor", "value": "0.65 ± 0.10", "unit": "g"}, {"measurement": "IC50", "setting": "Hep G2", "value": 3.86, "unit": "µM"}, {"measurement": "IC50", "setting": "SMMC7721", "value": 18.9, "unit": "µM"}, {"measurement": "IC50", "setting": "HCT116", "value": 32.5, "unit": "nM"}]}]}
